# Source: PubChem BioAssay
# Activity calls are given as the source filed them.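 The calls were made as follows, unless noted: active = viability at or under a set limit in both replicates, limit being median viability minus 3 SD (cut at about 48% in these data, passing the limit was not always enough); inconclusive = at or under the limit in just one replicate; inactive = at or above the limit in both replicates.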
# Tests used:
# [1] = Her2 expression decrease, cell viability multiplex – SKBR3 breast tumor cells, AlphaScreen, ATP viability, primary screen (AID 461;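 active = Her2 level under about 52% in both replicate screens, with viability over 70% of control, limit read from the data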;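 as to Her2 level: lower value means less Her2 protein in the cells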;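 as to viability: percent of carrier control wells set as 100% viability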); conditions: SKBR3 Her2 protein level, 18-24 h, measured here: SKBR3 viability, ATP luminescence, at 10 µM
# [2] = target: Receptor tyrosine-protein kinase erbB-2 (Homo sapiens) (UniProt P04626); assay: as above; conditions: 18-24 h, at 10 µM, stronger effect = lower value
# Chain of Receptor tyrosine-protein kinase erbB-2 (Homo sapiens) (P04626 whole entry, looked up): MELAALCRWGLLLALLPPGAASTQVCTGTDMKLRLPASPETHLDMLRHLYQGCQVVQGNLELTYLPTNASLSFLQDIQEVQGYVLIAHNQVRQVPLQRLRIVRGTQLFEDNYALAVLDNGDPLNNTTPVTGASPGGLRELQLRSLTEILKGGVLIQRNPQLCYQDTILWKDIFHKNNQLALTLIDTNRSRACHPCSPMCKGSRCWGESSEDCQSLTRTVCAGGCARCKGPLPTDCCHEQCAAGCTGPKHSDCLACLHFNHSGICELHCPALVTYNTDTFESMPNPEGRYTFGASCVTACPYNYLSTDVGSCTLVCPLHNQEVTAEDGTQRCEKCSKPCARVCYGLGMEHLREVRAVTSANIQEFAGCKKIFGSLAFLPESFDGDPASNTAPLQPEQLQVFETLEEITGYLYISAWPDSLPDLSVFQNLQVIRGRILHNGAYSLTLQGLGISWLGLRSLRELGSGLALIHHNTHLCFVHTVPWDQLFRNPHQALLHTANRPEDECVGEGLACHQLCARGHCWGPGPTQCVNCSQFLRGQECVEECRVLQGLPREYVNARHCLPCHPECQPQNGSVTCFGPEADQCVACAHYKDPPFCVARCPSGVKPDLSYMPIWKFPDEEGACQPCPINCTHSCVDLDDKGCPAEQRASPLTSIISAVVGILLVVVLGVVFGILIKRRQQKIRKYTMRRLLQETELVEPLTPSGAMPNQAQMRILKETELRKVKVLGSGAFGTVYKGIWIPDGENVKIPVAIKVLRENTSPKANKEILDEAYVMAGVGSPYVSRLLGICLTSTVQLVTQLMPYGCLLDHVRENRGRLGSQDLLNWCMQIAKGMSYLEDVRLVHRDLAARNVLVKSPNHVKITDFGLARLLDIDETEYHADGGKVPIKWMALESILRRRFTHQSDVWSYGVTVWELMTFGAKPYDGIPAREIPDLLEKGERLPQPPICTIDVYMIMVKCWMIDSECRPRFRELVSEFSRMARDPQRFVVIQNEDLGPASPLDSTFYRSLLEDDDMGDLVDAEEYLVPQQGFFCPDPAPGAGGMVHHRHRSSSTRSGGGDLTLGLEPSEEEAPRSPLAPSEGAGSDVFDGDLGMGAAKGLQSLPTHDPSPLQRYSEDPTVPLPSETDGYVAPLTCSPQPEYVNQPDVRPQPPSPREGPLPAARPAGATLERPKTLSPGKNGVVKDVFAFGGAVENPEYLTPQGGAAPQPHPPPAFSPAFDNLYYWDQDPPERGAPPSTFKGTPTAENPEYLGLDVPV
# [3] = reduced viability of SK-BR-3 breast cancer cells – cell-based, 24 h, human, pilot screen (AID 572;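 active = viability at or below 10% of carrier control in both of two separate runs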;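 also: compound exposure lasted between 18 and 24 h rather than exactly 24 h; 100% = carrier-treated control wells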); conditions: SK-BR-3 viability, CellTiter-Glo luminescence, at 10 µM, stronger effect = lower value
# [4] = HUVEC growth inhibition – cell-based, human, primary screen (AID 575;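 active = viability at or below 30% in both replicate assays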;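 also: 100% = median of untreated cell wells with 0.1% DMSO on each plate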); conditions: HUVEC proliferation, CellTiter-Glo luminescence, 72 h; at 10 µM; stronger effect = lower value
# Outline: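 Test system: primary human umbilical vein endothelial cells; medium: endothelial basal medium with 2% FBS plus growth supplements; dosing: 10 µM compound only; times: 72 h treatment at 37 °C; signal: CTG luminescence; read-out: % viability relative to median vehicle-well signal on each plate; control set: vehicle and MePR control wells; plate: 384-well, collagen-coated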
# [5] = H69AR cell proliferation blockers – human, duplicate replicates, primary screen (AID 580); conditions: H69AR lung tumor cells viability, ATP luminescence, 72 h; at 10 µM; stronger effect = lower value;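 also: 100% = mean luminescence of untreated wells and 0% = no signal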
# [6] = MRP1 drug-resistance reversers in H69AR cells – cell-based, doxorubicin co-treatment, pilot screen (AID 601;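 active = viability loss from added drug above about 55%, and viability with drug at most 40%, in both replicates, limit read from the data, passing the limit was not always enough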); conditions: CellTiter-Glo, 72 h, at 10 µM; for differential viability (reversal): stronger effect = higher value
# [7] = yeast transport mutant growth inhibition pilot in 384-well plates, post-Golgi transport modulator project (AID 636; in the data active = inhibition above about 31%); conditions: absorbance 615 nm, about 18 h, stronger effect = higher value
# [8] = growth suppression of yeast trafficking mutant, preliminary HTS, modulators of trafficking downstream of Golgi apparatus project, 1536-format plate, OD 615 nm (AID 637; in the data active = inhibition above about 30%); conditions: yeast transport mutant growth, absorbance 615 nm, 18 h; stronger effect = higher value
# [9] = H69AR cells + 2 uM doxorubicin, measured here: viability with 2 uM doxorubicin, stronger effect = lower value
# [10] = H69AR cells, compound alone cytotoxicity
Compound,viability [1],Her2 level [2],viability [3],viability [4],viability [5],differential viability (reversal) ([6]; H69AR cells + 2 uM doxorubicin),"viability [6, 9]","viability [6, 10]",inhibition [7],inhibition [8]
C=CCN(CC=C)C(=O)CN1C(=O)c2ccccc2C1=O,125%,89.5% (inactive),125% (inactive),97.5% (inactive),92.2% (inactive),0.065% (inactive),92.1%,92.2%,0% (inactive),1.13% (inactive)
CC1=C(C(=O)OC(C)C)C(C2CC=CCC2)NC(=O)N1 (stereo not given),95.5%,113% (inactive),95.5% (inactive),98.5% (inactive),87.3% (inactive),-1.42% (inactive),88.7%,87.3%,0.77% (inactive),-10.7% (inactive)
Nc1nc(CSc2nc3ccccc3[nH]2)nc(N2CCOCC2)n1,96%,100% (inactive),96% (inactive),109% (inactive),92.8% (inactive),0.96% (inactive),91.9%,92.8%,-0.13% (inactive),-3.83% (inactive)
Cc1ccc(S(=O)(=O)N2CCCC(c3nnc4n3-c3ccccc3SC4)C2)cc1 (stereo not given),78%,71.5% (inactive),78% (inactive),87.2% (inactive),76.5% (inactive),4.54% (inactive),72%,76.5%,-8.67% (inactive),4.92% (inactive)
CCCCn1c(CN2CCN(CCO)CC2)nc2ccccc21,84%,92% (inactive),84% (inactive),91.8% (inactive),96% (inactive),5.24% (inactive),90.7%,96%,-0.39% (inactive),-6.55% (inactive)
Cc1coc(NC(=O)CSc2nc(-c3ccncc3)cc(C(F)(F)F)c2C#N)n1,106%,71% (inactive),106% (inactive),79% (inactive),71.8% (inactive),1.41% (inactive),70.4%,71.8%,-2.5% (inactive),0.73% (inactive)
CCn1ncc(C2=NOC(C(=O)N3CCC(C(N)=O)CC3)C2)c1C (stereo not given),104%,106% (inactive),104% (inactive),98.6% (inactive),101% (inactive),-2.31% (inactive),103%,101%,-1.05% (inactive),15.2% (inactive)
CCn1c(CCC(=O)Nc2nc3c(s2)CCCC3)nc2cc(S(=O)(=O)N(C)C)ccc21,89.5%,80% (inactive),89.5% (inactive),59.9% (inactive),85.4% (inactive),18.7% (inactive),66.7%,85.4%,5.27% (inactive),-3.11% (inactive)
O=C(O)c1ccccc1C(=O)Nc1ccccc1,121%,124% (inactive),121% (inactive),103% (inactive),105% (inactive),12.1% (inactive),92.8%,105%,-6.97% (inactive),-2.13% (inactive)
Cc1ccc(S(=O)(=O)C2(C(=O)N3CCCCCC3)CC2)cc1,96.5%,83% (inactive),96.5% (inactive),93.8% (inactive),107% (inactive),1.4% (inactive),105%,107%,-2.73% (inactive),-0.95% (inactive)
CC(=O)Nc1ccn(-c2ccccc2)n1,83%,105% (inactive),83% (inactive),97.9% (inactive),93.6% (inactive),-4.04% (inactive),97.6%,93.6%,0% (inactive),-6.77% (inactive)
CCOC(=O)CNC(=O)Cn1cnc2c(nnn2-c2cccc(Cl)c2)c1=O,82.5%,109% (inactive),82.5% (inactive),105% (inactive),107% (inactive),-1.7% (inactive),108%,107%,-0.53% (inactive),-6.83% (inactive)
COc1cccc(-n2c(C)nc3c(cnn3-c3ccc(Cl)cc3)c2=O)c1,92.5%,86% (inactive),92.5% (inactive),79.8% (inactive),76.3% (inactive),-1.66% (inactive),78%,76.3%,-4.47% (inactive),4.19% (inactive)
O=C1c2ccccc2-c2nc3ncnn3c(-c3ccccc3)c21,93.5%,105% (inactive),93.5% (inactive),103% (inactive),102% (inactive),8.68% (inactive),93.2%,102%,1.97% (inactive),-3.45% (inactive)
